Results published in ChEMBL document CHEMBL3580589, “Discovery of Quinazoline-Based Fluorescent Probes to α1-Adrenergic Receptors” (ACS Med Chem Lett, 2015).
The source made the active and inactive calls. The rule behind the calls is not given here.

Tests used:
[1] = target: T1, Alpha-1D adrenergic receptor (Homo sapiens, UniProt P25100); assay: Displacement of [3H]-Prazosin from human alpha-1D adrenergic receptor transfected in CHO cell membranes after 2 hrs by microplate scintillation counting analysis
T1 sequence (P25100 whole entry): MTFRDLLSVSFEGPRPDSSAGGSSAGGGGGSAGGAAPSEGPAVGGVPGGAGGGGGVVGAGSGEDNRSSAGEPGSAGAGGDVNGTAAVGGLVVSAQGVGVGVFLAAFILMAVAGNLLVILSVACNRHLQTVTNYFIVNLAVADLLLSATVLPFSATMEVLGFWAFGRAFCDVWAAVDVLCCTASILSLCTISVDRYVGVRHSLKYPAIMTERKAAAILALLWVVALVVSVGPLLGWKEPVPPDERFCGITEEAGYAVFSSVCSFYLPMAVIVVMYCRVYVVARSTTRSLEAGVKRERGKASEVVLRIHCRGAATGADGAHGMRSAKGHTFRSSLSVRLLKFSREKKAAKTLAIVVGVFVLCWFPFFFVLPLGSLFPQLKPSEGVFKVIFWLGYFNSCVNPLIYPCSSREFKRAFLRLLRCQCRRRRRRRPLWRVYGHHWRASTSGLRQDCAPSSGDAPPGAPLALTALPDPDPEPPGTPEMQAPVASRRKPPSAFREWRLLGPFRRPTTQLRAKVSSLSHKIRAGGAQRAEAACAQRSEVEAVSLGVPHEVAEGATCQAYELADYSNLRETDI
Outline: (§1)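 Radioligand competition binding used [3H]prazosin on membranes from CHO cells transfected with human cloned α1A-, α1B- or α1D-adrenoceptors.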

[2] = Cytotoxicity against HEK293A cells transfected with alpha-1A adrenergic receptor assessed as cell viability by sulforhodamine B assay; assay type: cell-based; settings: Homo sapiens, HEK293-A
Outline: (§2)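 Standard sulforhodamine B colorimetric assay in HEK293A cells stably transfected with α1A-AR or α1D-AR.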

[3] = Cytotoxicity against HEK293A cells transfected with alpha-1D adrenergic receptor assessed as cell viability by sulforhodamine B assay; assay type: cell-based; settings: Homo sapiens, HEK293-A; outline: as §2
[4] = target: T2, Alpha-1A adrenergic receptor (Homo sapiens) (UniProt P35348); assay: Binding affinity to alpha-1A adrenergic receptor (unknown origin) transfected in HEK293A cells at 50 nM after 5 mins by DiD dye-based confocal microscopic analysis; assay type: cell-based; settings: HEK293-A
T2 sequence (whole entry): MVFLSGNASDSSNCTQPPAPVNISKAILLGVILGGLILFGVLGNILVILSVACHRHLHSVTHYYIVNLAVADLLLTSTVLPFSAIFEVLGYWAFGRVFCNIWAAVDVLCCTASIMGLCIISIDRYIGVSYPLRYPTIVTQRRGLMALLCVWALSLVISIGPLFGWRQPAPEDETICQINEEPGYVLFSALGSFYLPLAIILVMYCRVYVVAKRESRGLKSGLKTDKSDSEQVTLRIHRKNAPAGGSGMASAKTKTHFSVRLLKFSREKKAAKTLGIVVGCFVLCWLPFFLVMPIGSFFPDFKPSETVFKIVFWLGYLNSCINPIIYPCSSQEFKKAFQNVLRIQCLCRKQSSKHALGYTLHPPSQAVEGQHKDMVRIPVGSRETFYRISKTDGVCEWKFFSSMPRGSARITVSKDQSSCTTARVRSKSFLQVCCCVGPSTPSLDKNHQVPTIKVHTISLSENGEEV
Outline: (§3)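 α1A-AR- or α1D-AR-transfected HEK293A cells, or untransfected HEK293A cells as the receptor-free control, were incubated with the probe plus DiD (red, colocalization) for 5 min at 37 °C. Probe signal was compared with the DiD-stained surface for subcellular localization by fluorescence microscopy.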

[5] = target: T3, Alpha-1D adrenergic receptor (Homo sapiens) (UniProt P25100); assay: Binding affinity to alpha-1D adrenergic receptor (unknown origin) transfected in HEK293A cells at 50 nM after 5 mins by DiD dye-based confocal microscopic analysis; assay type: cell-based; settings: HEK293-A; outline: as §3
T3 sequence (whole entry): T1 sequence (P25100 whole entry)

[6] = target: T2, Alpha-1A adrenergic receptor (Homo sapiens); assay: Binding affinity to alpha-1A adrenergic receptor (unknown origin) transfected in HEK293A cells at 50 nM after 5 mins by DiD dye-based confocal microscopic analysis in presence of alpha1 adrenergic receptor antagonist tamsulosin; assay type: cell-based; settings: HEK293-A
Outline: (§4)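 Transfected HEK293A cells expressing α1A-AR or α1D-AR were incubated with the probe, DiD and tamsulosin as competing α1-AR antagonist for 5 min at 37 °C. Fluorescence labelling was imaged by confocal microscopy.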

[7] = target: T3, Alpha-1D adrenergic receptor (Homo sapiens); assay: Binding affinity to alpha-1D adrenergic receptor (unknown origin) transfected in HEK293A cells at 50 nM after 5 mins by DiD dye-based confocal microscopic analysis in presence of alpha1 adrenergic receptor antagonist tamsulosin; assay type: cell-based; settings: HEK293-A; outline: as §4
[8] = Drug uptake in HEK293A cells at 50 nM after 5 mins by DiD dye-based confocal microscopic analysis; assay type: ADME, cell-based; settings: human, hek293-a, 0.05 µM; outline: as §3
[9] = target: T4, Alpha-1A adrenergic receptor (Homo sapiens, UniProt P35348); assay: Displacement of [3H]-Prazosin from human alpha-1A adrenergic receptor transfected in CHO cell membranes after 2 hrs by microplate scintillation counting analysis; outline: as §1
T4 sequence (P35348 whole entry): T2 sequence (whole entry)

[10] = target: T5, Alpha-1B adrenergic receptor (Homo sapiens, UniProt P35368); assay: Displacement of [3H]-Prazosin from human alpha-1B adrenergic receptor transfected in CHO cell membranes after 2 hrs by microplate scintillation counting analysis; outline: as §1
T5 sequence (P35368 whole entry): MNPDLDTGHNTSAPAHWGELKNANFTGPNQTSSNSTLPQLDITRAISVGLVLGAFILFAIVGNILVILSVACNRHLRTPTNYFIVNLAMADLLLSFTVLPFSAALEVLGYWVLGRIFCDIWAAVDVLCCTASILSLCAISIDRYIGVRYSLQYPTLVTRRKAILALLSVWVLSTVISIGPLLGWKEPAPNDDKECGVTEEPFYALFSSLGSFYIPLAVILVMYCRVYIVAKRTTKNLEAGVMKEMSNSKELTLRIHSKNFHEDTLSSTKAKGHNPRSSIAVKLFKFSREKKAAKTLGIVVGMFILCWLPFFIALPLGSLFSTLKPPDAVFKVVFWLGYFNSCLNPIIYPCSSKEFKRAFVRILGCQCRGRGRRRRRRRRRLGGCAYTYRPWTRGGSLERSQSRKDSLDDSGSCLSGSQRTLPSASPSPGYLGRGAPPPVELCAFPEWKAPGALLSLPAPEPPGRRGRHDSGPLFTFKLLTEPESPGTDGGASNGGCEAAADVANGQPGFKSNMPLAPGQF

[11] = target: T6, Adrenergic receptor alpha-1 (Homo sapiens) (UniProt P35348+P25100+P35368); assay: Binding affinity to alpha-1 adrenergic receptor in human PC3 cells at 1 uM measured 30 mins post wash out by fluorescence assay; assay type: cell-based; settings: PC-3
Outline: (§5)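 PC-3 or HepG2 cells were incubated with the probe at 1 μM for 30 min at 37 °C, then washed immediately. Labelling was imaged by fluorescence microscopy, with background adjusted.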

HepG2 = assay: Drug uptake in human HepG2 cells expressing low level of alpha-1 adrenergic receptor at 1 uM measured 30 mins post wash out by fluorescence assay; assay type: ADME, cell-based; settings: hepg2, 0.5 h; outline: as §5
[12] = target: T6, Adrenergic receptor alpha-1 (Homo sapiens); assay: Binding affinity to alpha-1 adrenergic receptor in human PC3 cells at 1 uM measured 30 mins post wash out by fluorescence assay in presence of doxazosin; assay type: cell-based; settings: PC-3
Outline: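 PC-3 cells were co-incubated with the probe at 1 μM and doxazosin at 10 μM for 30 min at 37 °C, then washed immediately. Displacement of labelling was imaged by fluorescence microscopy.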

[13] = target: T2, Alpha-1A adrenergic receptor (Homo sapiens); assay: Binding affinity to alpha-1A adrenergic receptor (unknown origin) transfected in HEK293A cells at 15 nM measured 5 mins post wash out by DiD dye-based confocal microscopic analysis; assay type: cell-based; settings: HEK293-A
Outline: (§6)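 HEK293A cells stably transfected with α1A-AR or α1D-AR, or untransfected HEK293A cells, were incubated with the probe at 15 nM plus the membrane dye DiD for 5 min at 37 °C. Cells were washed immediately and imaged by confocal fluorescence microscopy at identical exposure times.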

[14] = target: T3, Alpha-1D adrenergic receptor (Homo sapiens); assay: Binding affinity to alpha-1D adrenergic receptor (unknown origin) transfected in HEK293A cells at 15 nM measured 5 mins post wash out by DiD dye-based confocal microscopic analysis; assay type: cell-based; settings: HEK293-A; outline: as §6
[15] = target: T2, Alpha-1A adrenergic receptor (Homo sapiens); assay: Binding affinity to alpha-1A adrenergic receptor (unknown origin) transfected in HEK293A cells at 15 nM measured 5 mins post wash out by DiD dye-based confocal microscopic analysis in presence of alpha1 adrenergic receptor antagonist tamsulosin; assay type: cell-based; settings: HEK293-A
Outline: (§7)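 α1A-AR- or α1D-AR-transfected HEK293A cells were incubated with the probe at 15 nM, DiD and tamsulosin at 300 nM as competitor for 5 min at 37 °C. Cells were washed immediately and imaged by confocal microscopy at identical exposure.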

[16] = target: T3, Alpha-1D adrenergic receptor (Homo sapiens); assay: Binding affinity to alpha-1D adrenergic receptor (unknown origin) transfected in HEK293A cells at 15 nM measured 5 mins post wash out by DiD dye-based confocal microscopic analysis in presence of alpha1 adrenergic receptor antagonist tamsulosin; assay type: cell-based; settings: HEK293-A; outline: as §7
[17] = Drug uptake in HEK293A cells at 15 nM measured 5 mins post wash out by DiD dye-based confocal microscopic analysis; assay type: ADME, cell-based; settings: human, hek293-a, 0.015 µM; outline: as §6
[18] = target: T3, Alpha-1D adrenergic receptor (Homo sapiens); assay: Binding affinity to alpha-1D adrenergic receptor (unknown origin) transfected in HEK293 cells at 20 nM after 20 mins by flow cytometric analysis; assay type: cell-based
[19] = target: T3, Alpha-1D adrenergic receptor (Homo sapiens); assay: Binding affinity to alpha-1D adrenergic receptor (unknown origin) transfected in HEK293A cells at 10 nM after 5 mins by DiD dye-based confocal microscopic analysis; assay type: cell-based; settings: HEK293-A; outline: as §3
[20] = target: T3, Alpha-1D adrenergic receptor (Homo sapiens); assay: Binding affinity to alpha-1D adrenergic receptor (unknown origin) transfected in HEK293A cells at 10 nM after 5 mins by DiD dye-based confocal microscopic analysis in presence of alpha1 adrenergic receptor antagonist tamsulosin; assay type: cell-based; settings: HEK293-A; outline: as §4
[21] = Drug uptake in HEK293A cells at 10 nM after 5 mins by DiD dye-based confocal microscopic analysis; assay type: ADME, cell-based; settings: human, hek293-a, 0.01 µM; outline: as §3

Row | SMILES | IC50 [1] | Ki [1] | IC50 [2] | IC50 [3] | IC50 [9] | Ki [9] | IC50 [10] | Ki [10] | also measured
1 | COc1cc2nc(N3CCN(C(=S)Nc4ccc(-c5c6ccc(=O)cc-6oc6cc(O)ccc56)c(C(=O)O)c4)CC3)nc(N)c2cc1OC | 34 nM | 20.7 nM | > 100000 nM | > 100000 nM | 8.8 nM | 4.7 nM | 16.3 nM | 7.3 nM | Activity [4]: Active; Activity [5]: Active; Activity [6]: inactive; Activity [7]: inactive; Drug uptake [8]: Active; Activity [11]: Active; Drug uptake (HepG2): Active; Activity [12]: inactive
2 | COc1cc2nc(N3CCN(C(=O)c4cn(-c5cc6ccc(O)cc6oc5=O)nn4)CC3)nc(N)c2cc1OC | < 5 nM | – | > 100000 nM | 85000 nM | 2.5 nM | 1.3 nM | < 5 nM | – | Activity [13]: Active; Activity [14]: Active; Activity [15]: inactive; Activity [16]: inactive; Drug uptake [17]: Active
3 | CCN(CC)c1ccc2cc(-n3cc(C(=O)N4CCN(c5nc(N)c6cc(OC)c(OC)cc6n5)CC4)nn3)c(=O)oc2c1 | 2.2 nM | 0.4 nM | 12000 nM | 32000 nM | 0.6 nM | 0.3 nM | 1.2 nM | 0.1 nM | Activity [18]: Active; Activity [19]: Active; Activity [20]: inactive; Drug uptake [21]: Active
